Data taken from article PMC11389331 (BMC Biology, 2024).

Columns and labels:
B. dioryctriae [1] = conditions: cited from earlier work
B. dioryctriae [2] = assay: Y-tube olfactometer assay; type: in vivo, Baryscapus dioryctriae; conditions: 20 μL test chemical vs paraffin oil, chi-square test
Method in brief: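 Binary Y-tube (1.1 cm diameter, 6 cm base and arms, 60° between arms) used with wasps reared at 25 ± 1 °C, 50 ± 5% RH. One arm held 20 × 50 mm filter paper loaded with 20 μL test chemical; the other held 20 μL paraffin oil. After every five wasps, the tube was cleaned with dehydrated alcohol and air-dried, and odour sides were swapped.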

CCCCCC=C(C=O)CCCC [2-butyl-2-octenal]
effect on reproductive efficiency of B. dioryctriae (B. dioryctriae [1]): significantly improve

C=C1CC[C@H]2O[C@]2(C)CC[C@@H]2[C@@H]1CC2(C)C [Caryophyllene oxide]
behavioral response (attraction) of B. dioryctriae adults (B. dioryctriae [2]): does not attract

CC1=CCC(C(C)C)=CC1 [g-Terpinene]
behavioral response (attraction) of B. dioryctriae adults (B. dioryctriae [2]): significantly attract

CC1=CCC2CC1C2(C)C (stereo not drawn) [α-Pinene]
behavioral response (attraction) of B. dioryctriae adults (B. dioryctriae [2]): significantly attract
